The source made the active and inactive calls.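 The calls were made as follows, unless noted: active = viability loss from added drug above about 55%, and viability with drug at most 40%, in both replicates (limit read from the data, passing the limit was not always enough); inconclusive = both conditions met in only one replicate; inactive = neither replicate meets both conditions.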
Legend:
[1] = reducers of endogenous Her2 protein level, primary screen, SKBR3 breast tumor cells, AlphaScreen, ATP viability (AID 461;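 active = Her2 level under about 52% in both replicate screens, with viability over 70% of control, limit read from the data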;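 as to Her2 level: lower value means less Her2 protein in the cells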;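 as to viability: percent of carrier control wells set as 100% viability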); settings: 18-24 h, measured here: SKBR3 viability, ATP luminescence, at 10 µM
[2] = biological target: Receptor tyrosine-protein kinase erbB-2 (Homo sapiens) (UniProt P04626); assay: as above; settings: 18-24 h, at 10 µM, stronger effect = lower value
[3] = SK-BR-3 cell growth inhibitors, pilot screen, 24 h, human (AID 572;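 active = viability at or below 10% of carrier control in both of two separate runs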;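 also: compound exposure lasted between 18 and 24 h rather than exactly 24 h; 100% = carrier-treated control wells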); settings: SK-BR-3 viability, CellTiter-Glo luminescence, at 10 µM, stronger effect = lower value
[4] = HUVEC growth inhibition – cell-based, human, primary screen (AID 575;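 active = viability at or below 30% in both replicate assays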;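 also: 100% = median of untreated cell wells with 0.1% DMSO on each plate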); settings: HUVEC proliferation, CellTiter-Glo luminescence, 72 h; at 10 µM; stronger effect = lower value
Method in brief: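 Test system – primary HUVEC, no more than 12 passages · Dosing – one dose, 10 µM final, 0.1% DMSO · Times – 72 h treatment at 37 °C · Measured by – ATP-based CellTiter-Glo luminescent read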

[5] = growth inhibitors of H69AR lung tumor, primary screen, human, duplicate replicates (AID 580;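 active = viability at or under a set limit in both replicates, limit being median viability minus 3 SD, cut at about 48% in these data, passing the limit was not always enough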;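 also: 100% = mean luminescence of untreated wells and 0% = no signal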); settings: H69AR lung tumor cells viability, ATP luminescence, 72 h; at 10 µM; stronger effect = lower value
[6] = reversal of MRP1-mediated doxorubicin resistance, pilot screen, H69AR cells, doxorubicin co-treatment (AID 601); settings: CellTiter-Glo, 72 h, at 10 µM; for differential viability (reversal): stronger effect = higher value
[7] = 384-well plate pilot, post-Golgi transport modulator project, inhibition of yeast transport mutant growth (AID 636; in the data active = inhibition above about 31%); settings: absorbance 615 nm, about 18 h, stronger effect = higher value
[8] = growth suppression of yeast trafficking mutant, preliminary HTS, modulators of trafficking downstream of Golgi apparatus project, 1536-format plate, OD 615 nm (AID 637; in the data active = inhibition above about 30%); settings: yeast transport mutant growth, absorbance 615 nm, 18 h; stronger effect = higher value
[9] = H69AR cells + 2 uM doxorubicin, measured here: viability with 2 uM doxorubicin, stronger effect = lower value
[10] = H69AR cells, compound alone cytotoxicity

Sequence of Receptor tyrosine-protein kinase erbB-2 (Homo sapiens) (P04626 whole entry, looked up): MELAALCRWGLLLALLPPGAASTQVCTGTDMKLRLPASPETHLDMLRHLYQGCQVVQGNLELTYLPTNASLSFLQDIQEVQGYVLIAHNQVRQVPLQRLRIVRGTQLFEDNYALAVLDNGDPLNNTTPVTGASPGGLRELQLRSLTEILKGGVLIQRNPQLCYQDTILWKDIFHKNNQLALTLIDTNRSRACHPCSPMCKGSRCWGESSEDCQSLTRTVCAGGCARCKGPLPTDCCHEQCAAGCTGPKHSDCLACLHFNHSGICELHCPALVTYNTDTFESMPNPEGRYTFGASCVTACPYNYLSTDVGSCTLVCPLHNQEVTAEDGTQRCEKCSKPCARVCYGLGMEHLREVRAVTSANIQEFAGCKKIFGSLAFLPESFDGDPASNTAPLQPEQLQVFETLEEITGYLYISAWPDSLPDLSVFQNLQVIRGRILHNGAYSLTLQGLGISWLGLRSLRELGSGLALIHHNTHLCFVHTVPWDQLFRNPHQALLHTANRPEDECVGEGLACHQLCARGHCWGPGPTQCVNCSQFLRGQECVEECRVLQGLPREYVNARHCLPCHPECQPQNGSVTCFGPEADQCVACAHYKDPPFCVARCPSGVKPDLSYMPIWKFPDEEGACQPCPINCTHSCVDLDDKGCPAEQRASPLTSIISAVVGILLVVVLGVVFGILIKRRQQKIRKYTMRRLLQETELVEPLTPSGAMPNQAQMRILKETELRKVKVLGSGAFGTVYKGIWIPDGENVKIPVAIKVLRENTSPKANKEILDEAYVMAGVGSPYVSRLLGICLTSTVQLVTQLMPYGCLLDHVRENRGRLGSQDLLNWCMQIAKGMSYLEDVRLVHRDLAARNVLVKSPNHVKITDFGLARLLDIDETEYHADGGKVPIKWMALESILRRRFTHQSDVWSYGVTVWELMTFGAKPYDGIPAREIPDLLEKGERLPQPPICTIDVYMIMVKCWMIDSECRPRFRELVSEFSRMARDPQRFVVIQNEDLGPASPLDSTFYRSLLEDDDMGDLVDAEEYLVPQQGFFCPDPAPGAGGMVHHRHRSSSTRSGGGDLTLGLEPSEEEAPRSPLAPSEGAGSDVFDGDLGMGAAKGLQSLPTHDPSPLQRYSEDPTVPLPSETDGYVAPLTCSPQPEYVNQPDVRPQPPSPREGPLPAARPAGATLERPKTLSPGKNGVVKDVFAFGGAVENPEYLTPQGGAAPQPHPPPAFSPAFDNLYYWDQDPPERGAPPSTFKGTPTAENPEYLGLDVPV

CCn1c(CNc2ccc(C)cc2)nnc1SCC(=O)NCc1ccccc1
viability [1]: 89% | Her2 level [2]: 100% (inactive) | viability [3]: 89% (inactive) | viability [4]: 91.1% (inactive) | viability [5]: 86.6% (inactive) | differential viability (reversal) ([6]; H69AR cells + 2 uM doxorubicin): -0.975% (inactive) | viability [6, 9]: 87.6% | viability [6, 10]: 86.6% | inhibition [7]: 0.13% (inactive) | inhibition [8]: 3.93% (inactive)

CN(C)c1cccc(NC(=O)CCc2ccccc2)c1
viability [1]: 86% | Her2 level [2]: 90% (inactive) | viability [3]: 86% (inactive) | viability [4]: 89.9% (inactive) | viability [5]: 94.5% (inactive) | differential viability (reversal) ([6]; H69AR cells + 2 uM doxorubicin): -7.99% (inactive) | viability [6, 9]: 102% | viability [6, 10]: 94.5% | inhibition [7]: -5.89% (inactive) | inhibition [8]: 2.38% (inactive)

CCOC(=O)Cn1c(CN2CCOCC2)nc2c1c(=O)[nH]c(=O)n2C
viability [1]: 95% | Her2 level [2]: 109% (inactive) | viability [3]: 95% (inactive) | viability [4]: 97.5% (inactive) | viability [5]: 99.7% (inactive) | differential viability (reversal) ([6]; H69AR cells + 2 uM doxorubicin): 0.165% (inactive) | viability [6, 9]: 99.5% | viability [6, 10]: 99.7% | inhibition [7]: -3.72% (inactive) | inhibition [8]: -0.67% (inactive)

COc1ccc(Cc2nnc3n2N=C(c2cc4ccccc4o2)CS3)cc1OC
viability [1]: 77% | Her2 level [2]: 79.5% (inactive) | viability [3]: 77% (inactive) | viability [4]: 64.4% (inactive) | viability [5]: 35% (active) | differential viability (reversal) ([6]; H69AR cells + 2 uM doxorubicin): -20% (inactive) | viability [6, 9]: 55% | viability [6, 10]: 35% | inhibition [7]: -7.03% (inactive) | inhibition [8]: -0.67% (inactive)

CCN(C(=O)CN1CCN(c2ccccc2OC)CC1)c1c(N)n(Cc2ccccc2)c(=O)[nH]c1=O
viability [1]: 113% | Her2 level [2]: 102% (inactive) | viability [3]: 113% (inactive) | viability [4]: 98.7% (inactive) | viability [5]: 100% (inactive) | differential viability (reversal) ([6]; H69AR cells + 2 uM doxorubicin): 9.64% (inactive) | viability [6, 9]: 90.8% | viability [6, 10]: 100% | inhibition [7]: -8% (inactive) | inhibition [8]: -0.16% (inactive)

CCOC(=O)c1sc(NC(=O)COC(=O)Cn2cnc3ccccc32)c(C(=O)OCC)c1C
viability [1]: 96% | Her2 level [2]: 78% (inactive) | viability [3]: 96% (inactive) | viability [4]: 68.4% (inactive) | viability [5]: 71.2% (inactive) | differential viability (reversal) ([6]; H69AR cells + 2 uM doxorubicin): -8.35% (inactive) | viability [6, 9]: 79.6% | viability [6, 10]: 71.2% | inhibition [7]: -0.26% (inactive) | inhibition [8]: -4.44% (inactive)

CCCN1C(=O)c2cc(C(=O)O)ccc2C1O (stereo not given)
viability [1]: 113% | Her2 level [2]: 100% (inactive) | viability [3]: 113% (inactive) | viability [4]: 90.1% (inactive) | viability [5]: 103% (inactive) | differential viability (reversal) ([6]; H69AR cells + 2 uM doxorubicin): 18.7% (inactive) | viability [6, 9]: 84.1% | viability [6, 10]: 103% | inhibition [7]: -1.07% (inactive) | inhibition [8]: 1.48% (inactive)

CCOC(=O)Cn1nnnc1CN(Cc1ccc(OC)cc1)Cc1cc2cc(C)cc(C)c2[nH]c1=O
viability [1]: 95% | Her2 level [2]: 105% (inactive) | viability [3]: 95% (inactive) | viability [4]: 87.3% (inactive) | viability [5]: 89.4% (inactive) | differential viability (reversal) ([6]; H69AR cells + 2 uM doxorubicin): 15.2% (inactive) | viability [6, 9]: 74.2% | viability [6, 10]: 89.4% | inhibition [7]: -1.32% (inactive) | inhibition [8]: -0.55% (inactive)

O=C(NC1CCCCC1)N(Cc1ccc(F)cc1)Cc1nc2ccccc2c(=O)[nH]1
viability [1]: 98.5% | Her2 level [2]: 80% (inactive) | viability [3]: 98.5% (inactive) | viability [4]: 78.2% (inactive) | viability [5]: 100% (inactive) | differential viability (reversal) ([6]; H69AR cells + 2 uM doxorubicin): 7.63% (inactive) | viability [6, 9]: 92.4% | viability [6, 10]: 100% | inhibition [7]: -5.66% (inactive) | inhibition [8]: -1.83% (inactive)

Cc1ccc(C)c(N2CCN(Cc3nnnn3C3CCCCC3)CC2)c1
viability [1]: 94% | Her2 level [2]: 91% (inactive) | viability [3]: 94% (inactive) | viability [4]: 78.1% (inactive) | viability [5]: 71% (inactive) | differential viability (reversal) ([6]; H69AR cells + 2 uM doxorubicin): -9.05% (inactive) | viability [6, 9]: 80% | viability [6, 10]: 71% | inhibition [7]: -3.25% (inactive) | inhibition [8]: 3.49% (inactive)

CCCCCn1c2nc3ccccc3nc2c2c(=O)n(CC(C)C)cnc21
viability [1]: 116% | Her2 level [2]: 103% (inactive) | viability [3]: 116% (inactive) | viability [4]: 103% (inactive) | viability [5]: 87.3% (inactive) | differential viability (reversal) ([6]; H69AR cells + 2 uM doxorubicin): -3.98% (inactive) | viability [6, 9]: 91.3% | viability [6, 10]: 87.3% | inhibition [7]: -0.79% (inactive) | inhibition [8]: 3.55% (inactive)

Cc1sc2ncnc(SCC(=O)N3CCCC3)c2c1C
viability [1]: 124% | Her2 level [2]: 95.5% (inactive) | viability [3]: 124% (inactive) | viability [4]: 78.1% (inactive) | viability [5]: 93% (inactive) | differential viability (reversal) ([6]; H69AR cells + 2 uM doxorubicin): 9.69% (inactive) | viability [6, 9]: 83.3% | viability [6, 10]: 93% | inhibition [7]: -2.08% (inactive) | inhibition [8]: 6.39% (inactive)

CC(C)Oc1ccc(C2C(C(=O)c3ccco3)=C(O)C(=O)N2CCCN(C)C)cc1 (stereo not given)
viability [1]: 89% | Her2 level [2]: 99.5% (inactive) | viability [3]: 89% (inactive) | viability [4]: 118% (inactive) | viability [5]: 110% (inactive) | differential viability (reversal) ([6]; H69AR cells + 2 uM doxorubicin): 8.15% (inactive) | viability [6, 9]: 102% | viability [6, 10]: 110% | inhibition [7]: -1.18% (inactive) | inhibition [8]: 8.2% (inactive)

O=C(Cn1cnc2c(nnn2-c2ccc(F)cc2)c1=O)NCc1ccco1
viability [1]: 97% | Her2 level [2]: 74% (inactive) | viability [3]: 97% (inactive) | viability [4]: 97.1% (inactive) | viability [5]: 84.8% (inactive) | differential viability (reversal) ([6]; H69AR cells + 2 uM doxorubicin): -0.975% (inactive) | viability [6, 9]: 85.7% | viability [6, 10]: 84.8% | inhibition [7]: -0.39% (inactive) | inhibition [8]: -2.73% (inactive)
